Columns and labels:
[1] = molecular target: T1, Beta-3 adrenergic receptor (Homo sapiens, UniProt P13945); assay: Agonistic activity was assessed by measuring cAMP accumulation in CHO cells expressing human beta-3 adrenergic receptor; assay type: functional, cell-based
Target sequence in this assay (P13945 whole entry): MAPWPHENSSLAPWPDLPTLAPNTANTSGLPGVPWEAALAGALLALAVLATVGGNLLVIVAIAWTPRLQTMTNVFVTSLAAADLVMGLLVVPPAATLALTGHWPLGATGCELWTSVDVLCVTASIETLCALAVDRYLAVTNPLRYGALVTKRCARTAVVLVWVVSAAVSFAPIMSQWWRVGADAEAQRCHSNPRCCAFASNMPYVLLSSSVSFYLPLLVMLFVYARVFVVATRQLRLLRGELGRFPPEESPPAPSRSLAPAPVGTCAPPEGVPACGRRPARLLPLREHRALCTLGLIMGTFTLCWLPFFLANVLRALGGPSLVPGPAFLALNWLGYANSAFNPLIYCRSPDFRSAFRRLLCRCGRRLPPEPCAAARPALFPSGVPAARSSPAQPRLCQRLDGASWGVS

[2] = molecular target: T1, Beta-3 adrenergic receptor; assay: Intrinsic activity against human beta-3 adrenergic receptor IA) as a percentage of maximal stimulation with isoproterenol; assay type: functional
In short: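 In CHO cells expressing low-density human β3-AR (13,000 receptors/cell), cAMP accumulation was measured. Intrinsic activity is expressed as a percentage of the maximal stimulation produced by isoproterenol.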
Target sequence in this assay (P13945 whole entry, looked up): as the sequence (P13945 whole entry) above

Caco-2 [3] = assay: Permeability of compounds was determined in Caco-2 cell monolayer permeability assay; (high); assay type: functional, cell-based; conditions: Homo sapiens
[4] = molecular target: T2, Beta-2 adrenergic receptor (Homo sapiens, UniProt P07550); assay: Agonistic activity was assessed by measuring cAMP accumulation in CHO cells expressing human beta-2 adrenergic receptor; assay type: functional, cell-based
[5] = molecular target: Beta-1 adrenergic receptor (Homo sapiens, UniProt P08588); assay: Agonistic activity was assessed by measuring cAMP accumulation in CHO cells expressing human beta-1 adrenergic receptor; assay type: functional, cell-based
[6] = molecular target: T2, Beta-2 adrenergic receptor; assay: Effective concentration against human beta-2 adrenergic receptor; assay type: functional
Caco-2 [7] = assay: Permeability of compounds was determined in Caco-2 cell monolayer permeability assay; (moderate); assay type: functional, cell-based; conditions: Homo sapiens

Chain of Beta-1 adrenergic receptor (P08588 whole entry): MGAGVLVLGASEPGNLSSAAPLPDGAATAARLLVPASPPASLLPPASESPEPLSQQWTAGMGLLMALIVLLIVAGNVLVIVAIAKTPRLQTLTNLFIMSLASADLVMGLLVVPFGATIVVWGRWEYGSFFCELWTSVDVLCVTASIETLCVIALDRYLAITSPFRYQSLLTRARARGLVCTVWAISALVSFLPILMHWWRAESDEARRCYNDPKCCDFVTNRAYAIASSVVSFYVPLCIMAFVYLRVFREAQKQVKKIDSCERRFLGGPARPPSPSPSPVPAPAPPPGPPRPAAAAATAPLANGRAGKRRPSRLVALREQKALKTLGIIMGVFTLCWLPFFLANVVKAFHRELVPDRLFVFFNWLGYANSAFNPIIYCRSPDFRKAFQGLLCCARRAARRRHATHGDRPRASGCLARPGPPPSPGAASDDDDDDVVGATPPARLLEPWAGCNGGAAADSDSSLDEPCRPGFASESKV
T2 sequence (P07550 whole entry): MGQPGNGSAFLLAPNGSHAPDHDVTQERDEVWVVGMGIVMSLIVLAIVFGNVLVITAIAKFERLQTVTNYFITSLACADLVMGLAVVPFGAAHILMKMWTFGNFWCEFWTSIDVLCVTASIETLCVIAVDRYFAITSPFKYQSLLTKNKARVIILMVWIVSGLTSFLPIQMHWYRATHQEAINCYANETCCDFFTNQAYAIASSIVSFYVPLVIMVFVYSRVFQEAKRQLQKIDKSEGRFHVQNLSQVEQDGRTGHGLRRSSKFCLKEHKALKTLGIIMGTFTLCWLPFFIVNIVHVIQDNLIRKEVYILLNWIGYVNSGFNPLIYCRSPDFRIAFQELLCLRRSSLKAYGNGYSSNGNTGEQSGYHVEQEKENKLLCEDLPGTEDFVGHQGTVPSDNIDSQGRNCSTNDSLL

With C[C@H](Cc1c[nH]c2c(OS(C)(=O)=O)cccc12)NC[C@H](O)c1cccc(NCc2ccccc2)c1 the EC50 [1] was 11 nM, the IA50 [2] was 87% and the Permeability (Papp* 10E6 cm/s) (Caco-2 [3]) was 9. It also gave an EC50 [4] of 16 nM.

For C=C(C)CNc1cccc([C@@H](O)CN[C@H](C)Cc2c[nH]c3c(OS(C)(=O)=O)cccc23)c1, the EC50 [1] was 17 nM, the IA50 [2] was 114% and the EC50 [4] was 1.5 nM.

C/C=C/CNc1cccc([C@@H](O)CN[C@H](C)Cc2c[nH]c3c(OS(C)(=O)=O)cccc23)c1 showed an EC50 [5] of 170 nM, an EC50 [1] of 1.2 nM and an IA50 [2] of 102%. For the same molecule, the EC50 [4] was 10 nM.

With C[C@H](Cc1c[nH]c2c(OS(C)(=O)=O)cccc12)NC[C@H](O)c1cccc(OCc2ccccc2)c1 the EC50 [1] was 15 nM, the IA50 [2] was 90% and the Permeability (Papp* 10E6 cm/s) (Caco-2 [3]) was 6.7. It also gave an EC50 [4] of 46 nM.

In the case of C#CCNc1cccc([C@@H](O)CN[C@H](C)Cc2c[nH]c3c(OS(C)(=O)=O)cccc23)c1, the EC50 [5] is reported as 45 nM, the EC50 [1] is reported as 10 nM and the IA50 [2] is reported as 102%. For the same molecule, the EC50 [4] was 9.6 nM.

C[C@H](Cc1c[nH]c2c(OS(C)(=O)=O)cccc12)NC[C@H](O)c1cccc(OS(=O)(=O)c2ccccc2)c1 showed an EC50 [1] of 32 nM, an IA50 [2] of 60% and a Permeability (Papp* 10E6 cm/s) (Caco-2 [3]) of 7.

Molecule C[C@H](Cc1c[nH]c2c(OS(C)(=O)=O)cccc12)NC[C@H](O)c1cccc(NS(=O)(=O)c2ccccc2)c1 has an EC50 [5] of 13 nM, an EC50 [1] of 0.54 nM and an EC50 [6] of 19 nM. It also gave an IA50 [2] of 90%.

In the case of C[C@H](Cc1c[nH]c2c(OS(C)(=O)=O)cccc12)NC[C@H](O)c1cccc(NC(=O)c2ccccc2)c1, the EC50 [5] is reported as 120 nM, the EC50 [1] is reported as 160 nM and the Permeability (Papp* 10E6 cm/s) (Caco-2 [7]) is reported as 0.9. For the same molecule, the IA50 [2] was 96% and the EC50 [4] was 69 nM.

Molecule CC/C=C/CNc1cccc([C@@H](O)CN[C@H](C)Cc2c[nH]c3c(OS(C)(=O)=O)cccc23)c1 has an EC50 [1] of 9 nM, an IA50 [2] of 101% and an EC50 [4] of 11 nM.

C=CCNc1cccc([C@@H](O)CN[C@H](C)Cc2c[nH]c3c(OS(C)(=O)=O)cccc23)c1 showed an EC50 [1] of 3.2 nM, an IA50 [2] of 110% and an EC50 [4] of 2.2 nM.

C[C@H](Cc1c[nH]c2c(OS(C)(=O)=O)cccc12)NC[C@H](O)c1cccc(NC/C=C/c2ccccc2)c1 showed an EC50 [1] of 1 nM, an IA50 [2] of 97% and an EC50 [4] of 13 nM.

With CC#CCNc1cccc([C@@H](O)CN[C@H](C)Cc2c[nH]c3c(OS(C)(=O)=O)cccc23)c1 the EC50 [1] was 6.5 nM, the IA50 [2] was 90% and the EC50 [4] was 18 nM.

Molecule C[C@H](Cc1c[nH]c2c(OS(C)(=O)=O)cccc12)NC[C@H](O)c1cccc(N(C)S(=O)(=O)c2ccccc2)c1 has an EC50 [1] of 52 nM, an IA50 [2] of 38% and a Permeability (Papp* 10E6 cm/s) (Caco-2 [3]) of 4.7.

C[C@H](Cc1c[nH]c2c(OS(C)(=O)=O)cccc12)NC[C@H](O)c1cccc(CS(=O)(=O)c2ccccc2)c1 gave an EC50 [1] of 100 nM, a Permeability (Papp* 10E6 cm/s) (Caco-2 [7]) of 0.9 and an IA50 [2] of 54%.

CC(C)=CCNc1cccc([C@@H](O)CN[C@H](C)Cc2c[nH]c3c(OS(C)(=O)=O)cccc23)c1 was tested, and the EC50 [5] was 160 nM, the EC50 [1] was 36 nM and the IA50 [2] was 79%. The EC50 [4] was 36 nM.

Molecule C[C@H](Cc1c[nH]c2c(OS(C)(=O)=O)cccc12)NC[C@H](O)c1cccc(NCc2ccc3ccccc3c2)c1 has an EC50 [1] of 2.9 nM and an IA50 [2] of 107%.

Reference: ChEMBL document CHEMBL1144318, “Tryptamine-based human beta3-adrenergic receptor agonists. Part 3: improved oral bioavailability via modification of the sulfonamide moiety” (Bioorg Med Chem Lett, 2005)
